According to PubChem BioAssay:
Active and inactive are the calls of the source.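 How the source made its calls, unless noted: active means mean duplicate potentiation above the buffer control mean plus 5 SD of buffer wells; inactive means the rest.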

Biological target: Potassium voltage-gated channel subfamily KQT member 2 (Rattus norvegicus) (UniProt O88943)
Assay: rat KCNQ2 channel potentiation, selectivity assay for KCNQ1 potentiator project, KCNQ2-CHO-K1 cells (AID 493009);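 further: assay conditions were tuned for KCNQ1 rather than KCNQ2 modulators; signal is max minus min fluorescence divided by baseline after thallium stimulus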
Details: FluxOR thallium flux fluorescence, at 10 µM; stronger effect = higher value, scaled: buffer 0, activator control 100

Chain of Potassium voltage-gated channel subfamily KQT member 2 (Rattus norvegicus) (O88943 whole entry, looked up): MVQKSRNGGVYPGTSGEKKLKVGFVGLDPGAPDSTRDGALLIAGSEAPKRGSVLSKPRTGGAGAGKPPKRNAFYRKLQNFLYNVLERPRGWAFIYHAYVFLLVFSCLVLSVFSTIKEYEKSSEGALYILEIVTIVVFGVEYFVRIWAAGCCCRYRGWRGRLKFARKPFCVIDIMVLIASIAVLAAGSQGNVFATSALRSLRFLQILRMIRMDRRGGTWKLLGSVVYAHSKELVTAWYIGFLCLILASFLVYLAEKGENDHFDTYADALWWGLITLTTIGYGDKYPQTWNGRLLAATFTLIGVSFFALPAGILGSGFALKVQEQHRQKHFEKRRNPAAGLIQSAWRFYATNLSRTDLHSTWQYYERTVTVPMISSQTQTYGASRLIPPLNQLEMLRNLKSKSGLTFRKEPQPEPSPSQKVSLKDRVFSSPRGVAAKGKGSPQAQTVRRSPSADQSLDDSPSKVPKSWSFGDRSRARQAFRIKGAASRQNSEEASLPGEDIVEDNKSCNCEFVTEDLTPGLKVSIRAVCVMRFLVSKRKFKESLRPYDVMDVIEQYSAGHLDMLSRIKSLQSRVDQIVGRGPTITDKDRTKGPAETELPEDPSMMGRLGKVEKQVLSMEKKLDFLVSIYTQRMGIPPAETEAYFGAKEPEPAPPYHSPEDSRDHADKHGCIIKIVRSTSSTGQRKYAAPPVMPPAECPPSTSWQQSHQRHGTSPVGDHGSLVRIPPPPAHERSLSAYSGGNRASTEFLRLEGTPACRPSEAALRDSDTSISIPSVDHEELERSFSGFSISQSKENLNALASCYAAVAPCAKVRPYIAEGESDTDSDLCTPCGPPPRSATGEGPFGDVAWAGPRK

| SMILES | outcome | potentiation |
| --- | --- | --- |
| CC1(C)CC(=O)C2=C(C1)c1c(ccc3ccccc13)NC2c1cc([N+](=O)[O-])cc([N+](=O)[O-])c1O (stereo not drawn) | inactive | – |
| OCCN1CCN(CCCN2c3ccccc3Sc3ccc(Cl)cc32)CC1 | inactive | – |
| Oc1c(Br)cc(Br)cc1C=Nc1ccc2c(c1)OCO2 | inactive | – |
| COc1ccc(N2CCN(CC(=O)Nc3nc(C)cs3)CC2)cc1 | inactive | – |
| CC(=O)c1c(C)[nH]c(C(=O)Nc2cccc(C(F)(F)F)c2)c1C | inactive | – |
| COc1ccc(C)cc1NC(=O)C1C2C=CC(C2)C1C(=O)O (stereo not drawn) | inactive | – |
| CCN(c1ccc(NS(=O)(=O)c2cc(Cl)ccc2Cl)cc1)C(C)C | inactive | – |
| C/C(Cl)=C\Cn1c(O)c(N=NC(N)=S)c2cc(Br)ccc21 | inactive | – |
| Cc1cccc(CNC(=O)C2CCCN(c3nn4c(=O)cc(C)nc4s3)C2)c1 (stereo not drawn) | inactive | – |
| CC1CCc2sc3nc(N4CCN(CCO)CC4)n4ncnc4c3c2C1 (stereo not drawn) | – | 500% (active) |
| O=C(c1ccc(Cl)cc1)c1c[nH]c(C(=O)C(Cl)(Cl)Cl)c1 | inactive | – |
| Cc1ccc2oc(C(=O)N3CCN(c4cccc(C)n4)CC3)c(C)c2c1 | inactive | – |
| CCC(=O)NNc1nc2c(Cl)cccc2s1 | inactive | – |
| Cc1ccc(C(=O)N2CCNC(=O)C2CC(=O)Nc2ccc(F)cc2)cc1C (stereo not drawn) | inactive | – |
| CC(C)C1=NN(C(=O)c2ccccc2)C(O)(C(C)(C)C)C1 (stereo not drawn) | inactive | – |
| CCOC(=O)c1sc(C)nc1C1CCN(C(=O)OCC)CC1 | inactive | – |
| Cc1cc(Cl)c(S(=O)(=O)Nc2ccc3c(c2)OCO3)cc1OCC(N)=O | inactive | – |
| C=CCN(CC=C)C(=S)NC(=O)c1ccc(OC)c(Br)c1 | – | 474% (active) |
| COc1cc(CN(C)CC2CCCN(CCc3cccc(C(F)(F)F)c3)C2)ccc1O (stereo not drawn) | inactive | – |
| Cc1cc(C(=O)N2CCCC(N3CCN(c4cccc(Cl)c4)CC3)C2)n(C)n1 (stereo not drawn) | inactive | – |

| SMILES | outcome | potentiation |
| --- | --- | --- |
| CCOC(=O)c1sc(NC(=O)c2ccc(OC(C)=O)cc2)nc1C | inactive | – |
| COc1ccc(C2c3ccc4ccccc4c3Oc3ncn(CCCO)c(=N)c32)cc1 (stereo not drawn) | inactive | – |
| Cc1ccc(C(=O)Nc2nc3ccccc3c(=O)s2)cc1 | – | 216% (active) |
| CC(=O)N1N=C(c2ccccc2OC(=O)/C=C/c2ccccc2)CC1c1ccccc1 (stereo not drawn) | inactive | – |
| N=c1sccn1CC(=O)N1N=C(c2ccc(Cl)cc2)CC1c1ccco1 (stereo not drawn) | inactive | – |
| CCC(C)NC(=O)c1cc(Cl)c(NC(=O)C2=C(C)OCCS2)cc1OC (stereo not drawn) | inactive | – |
| CCC1CCCCN1C(=S)NC(=O)c1cccc([N+](=O)[O-])c1 (stereo not drawn) | – | 284% (active) |
| COc1ccc(-c2nc(=S)c3ccc4ccccc4c3[nH]2)cc1 | – | 180% (active) |
| N=c1sccn1CC(=O)Nc1cc(Cl)ccc1Oc1ccccc1 | inactive | – |
| Cc1cc(Cl)n2nc(C)c(-c3ccc(Cl)cc3)c2n1 | – | 340% (active) |
| CC(=O)N(C)c1ccc(NC(=O)Cc2cccc3ccccc23)cc1 | inactive | – |
| CC(Oc1ccc(Br)cc1)c1nc2c3ccccc3nc(=S)n2[nH]1 (stereo not drawn) | – | 178% (active) |
| CCCCCCCCCCCC(=O)NC(Cc1ccc(OC)c([N+](=O)[O-])c1)C(=O)O (stereo not drawn) | – | 349% (active) |
| Cc1nnc(C)n1/N=C/c1cc(Br)cc(Br)c1O | inactive | – |
| Cc1cccc(NC(=S)NC(=O)c2cc(-c3ccccc3)nc3ccccc23)c1 | inactive | – |
| C=CCn1c(SCN2C(=O)c3ccccc3C2=O)nc2ccc(Cl)cc2c1=O | inactive | – |
| O=C(N/N=C/c1ccccn1)c1cc(-c2ccc(Br)cc2)nc2ccccc12 | – | 174% (active) |
| CCN(CC)CCn1c(OC)cc(=O)[nH]c1=O | inactive | – |
| CC(C)(C)c1cc(C(=O)NNC(=O)c2ccc(C(F)(F)F)cc2)no1 | – | 161% (active) |

Biological target: Potassium voltage-gated channel subfamily KQT member 1 (Homo sapiens) (UniProt P51787)
Sequence (P51787 whole entry, looked up): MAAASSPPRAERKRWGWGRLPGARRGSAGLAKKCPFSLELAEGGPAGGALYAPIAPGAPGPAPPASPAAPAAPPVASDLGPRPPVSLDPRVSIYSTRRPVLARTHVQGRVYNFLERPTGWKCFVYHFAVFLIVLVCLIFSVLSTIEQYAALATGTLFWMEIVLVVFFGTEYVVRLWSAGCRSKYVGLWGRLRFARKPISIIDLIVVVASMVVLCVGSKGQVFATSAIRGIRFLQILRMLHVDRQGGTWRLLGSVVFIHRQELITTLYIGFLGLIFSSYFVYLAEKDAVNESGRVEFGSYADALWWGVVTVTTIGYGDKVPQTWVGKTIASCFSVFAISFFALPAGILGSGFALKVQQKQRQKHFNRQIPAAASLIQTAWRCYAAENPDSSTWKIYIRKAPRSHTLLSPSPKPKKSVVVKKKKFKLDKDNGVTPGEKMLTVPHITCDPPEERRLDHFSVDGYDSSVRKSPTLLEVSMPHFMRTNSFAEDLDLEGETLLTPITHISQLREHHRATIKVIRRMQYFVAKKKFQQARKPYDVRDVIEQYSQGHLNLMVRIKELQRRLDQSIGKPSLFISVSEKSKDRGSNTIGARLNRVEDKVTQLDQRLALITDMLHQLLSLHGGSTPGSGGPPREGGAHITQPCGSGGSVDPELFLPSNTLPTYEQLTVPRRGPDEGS
Assay: KCNQ1 channel current potentiators, confirmation, orthogonal assay for KCNQ1 potentiator project, IonWorks patch clamp, KCNQ1-CHO cells (AID 493184;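 active means current rise at least 3 SD above the untreated control mean in each of two repeat wells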)
Details: automated patch clamp current, at 10 µM; stronger effect = higher value
Procedure, shortened: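 Read-out: Percent current increase versus pre-compound level | Assay system: CHO cells carrying KCNQ1 | Measured by: Automated perforated-patch electrophysiology | Medium: External bath solution at pH 7.4 | Dosing: One dose, 10 µM final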

| SMILES | outcome |
| --- | --- |
| CC1(C)CC(=O)C2=C(C1)c1c(ccc3ccccc13)NC2c1cc([N+](=O)[O-])cc([N+](=O)[O-])c1O (stereo not drawn) | inactive |
| OCCN1CCN(CCCN2c3ccccc3Sc3ccc(Cl)cc32)CC1 | inactive |
| Oc1c(Br)cc(Br)cc1C=Nc1ccc2c(c1)OCO2 | inactive |
| COc1ccc(N2CCN(CC(=O)Nc3nc(C)cs3)CC2)cc1 | inactive |
| CC(=O)c1c(C)[nH]c(C(=O)Nc2cccc(C(F)(F)F)c2)c1C | inactive |
| COc1ccc(C)cc1NC(=O)C1C2C=CC(C2)C1C(=O)O (stereo not drawn) | inactive |
| CCN(c1ccc(NS(=O)(=O)c2cc(Cl)ccc2Cl)cc1)C(C)C | inactive |
| C/C(Cl)=C\Cn1c(O)c(N=NC(N)=S)c2cc(Br)ccc21 | inactive |
| Cc1cccc(CNC(=O)C2CCCN(c3nn4c(=O)cc(C)nc4s3)C2)c1 (stereo not drawn) | inactive |
| CC1CCc2sc3nc(N4CCN(CCO)CC4)n4ncnc4c3c2C1 (stereo not drawn) | inactive |
| O=C(c1ccc(Cl)cc1)c1c[nH]c(C(=O)C(Cl)(Cl)Cl)c1 | inactive |
| Cc1ccc2oc(C(=O)N3CCN(c4cccc(C)n4)CC3)c(C)c2c1 | inactive |
| CCC(=O)NNc1nc2c(Cl)cccc2s1 | inactive |
| Cc1ccc(C(=O)N2CCNC(=O)C2CC(=O)Nc2ccc(F)cc2)cc1C (stereo not drawn) | inactive |
| CC(C)C1=NN(C(=O)c2ccccc2)C(O)(C(C)(C)C)C1 (stereo not drawn) | inactive |
| CCOC(=O)c1sc(C)nc1C1CCN(C(=O)OCC)CC1 | inactive |
| Cc1cc(Cl)c(S(=O)(=O)Nc2ccc3c(c2)OCO3)cc1OCC(N)=O | inactive |
| C=CCN(CC=C)C(=S)NC(=O)c1ccc(OC)c(Br)c1 | inactive |
| COc1cc(CN(C)CC2CCCN(CCc3cccc(C(F)(F)F)c3)C2)ccc1O (stereo not drawn) | inactive |
| Cc1cc(C(=O)N2CCCC(N3CCN(c4cccc(Cl)c4)CC3)C2)n(C)n1 (stereo not drawn) | inactive |

| SMILES | outcome |
| --- | --- |
| CCOC(=O)c1sc(NC(=O)c2ccc(OC(C)=O)cc2)nc1C | inactive |
| COc1ccc(C2c3ccc4ccccc4c3Oc3ncn(CCCO)c(=N)c32)cc1 (stereo not drawn) | inactive |
| Cc1ccc(C(=O)Nc2nc3ccccc3c(=O)s2)cc1 | inactive |
| CC(=O)N1N=C(c2ccccc2OC(=O)/C=C/c2ccccc2)CC1c1ccccc1 (stereo not drawn) | inactive |
| N=c1sccn1CC(=O)N1N=C(c2ccc(Cl)cc2)CC1c1ccco1 (stereo not drawn) | inactive |
| CCC(C)NC(=O)c1cc(Cl)c(NC(=O)C2=C(C)OCCS2)cc1OC (stereo not drawn) | inactive |
| CCC1CCCCN1C(=S)NC(=O)c1cccc([N+](=O)[O-])c1 (stereo not drawn) | inactive |
| COc1ccc(-c2nc(=S)c3ccc4ccccc4c3[nH]2)cc1 | inactive |
| N=c1sccn1CC(=O)Nc1cc(Cl)ccc1Oc1ccccc1 | inactive |
| Cc1cc(Cl)n2nc(C)c(-c3ccc(Cl)cc3)c2n1 | inactive |
| CC(=O)N(C)c1ccc(NC(=O)Cc2cccc3ccccc23)cc1 | inactive |
| CC(Oc1ccc(Br)cc1)c1nc2c3ccccc3nc(=S)n2[nH]1 (stereo not drawn) | inactive |
| CCCCCCCCCCCC(=O)NC(Cc1ccc(OC)c([N+](=O)[O-])c1)C(=O)O (stereo not drawn) | inactive |
| Cc1nnc(C)n1/N=C/c1cc(Br)cc(Br)c1O | inactive |
| Cc1cccc(NC(=S)NC(=O)c2cc(-c3ccccc3)nc3ccccc23)c1 | inactive |
| C=CCn1c(SCN2C(=O)c3ccccc3C2=O)nc2ccc(Cl)cc2c1=O | inactive |
| O=C(N/N=C/c1ccccn1)c1cc(-c2ccc(Br)cc2)nc2ccccc12 | inactive |
| CCN(CC)CCn1c(OC)cc(=O)[nH]c1=O | inactive |
| CC(C)(C)c1cc(C(=O)NNC(=O)c2ccc(C(F)(F)F)cc2)no1 | inactive |
